# High-throughput results: PubChem BioAssay, Johns Hopkins Ion Channel Center
# KCNQ1 block: inhibitors of human KCNQ1 channel, primary screen, cell-based, thallium flux, high-throughput; Potassium voltage-gated channel subfamily KQT member 1 (Homo sapiens), P51787; CHO-K1 KCNQ1, FluxOR thallium flux fluorescence; stronger effect = higher value; B-score at 10 µM; 310,000 compounds, 1.3% hits; AID 2642, 2010;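 active = compounds whose thallium flux B-score, printed positive for inhibition, exceeds three library SD while starting fluorescence stays within three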;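 also: channel opened by potassium depolarization with thallium stimulus after 20 min compound exposure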
# KCNQ1 pot: potentiators or activators of KCNQ1 channel, primary screen, cell-based, thallium flux, high-throughput. Potassium voltage-gated channel subfamily KQT member 1 (Homo sapiens), P51787. CHO-K1 KCNQ1, thallium flux FluxOR fluorescence; stronger effect = higher value. B-score at 10 µM. 310,000 compounds, 0.35% hits;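 active = fluorescence ratio B-score, a plate-corrected score, at least three library SD, with initial intensity B-score within 5 SD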
#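 Doses: Single concentration per compound, DMSO matched to controls | Test system: KCNQ1-transfected CHO-K1 cells | Timing: 90 min dye loading and 20 min compound exposure, both at room temperature | Measured by: Kinetic FluxOR thallium fluorescence, 10-s 1-Hz baseline, 110-s post-stimulus read | Medium: Assay buffer with matched DMSO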
# Kir21 inh: inhibitors of mouse Kir2.1 inward-rectifier potassium channel. AID 1672, 2009. HEK293-Kir2.1, FluxOR thallium flux fluorescence; stronger effect = lower value. Inward rectifier potassium channel 2 (Mus musculus), P35561. 310,000 compounds, 0.85% hits. B-score at 10 µM;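 active = fluorescence ratio B-score at or below minus 3 SD of library scores, with starting-brightness B-score within 2 SD, cut at about -4.2 in these data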;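 also: channel flux triggered by added potassium and thallium sulfate stimulus; B-score of peak minus minimum fluorescence over baseline after thallium stimulus; more negative B-score means stronger Kir2.1 block with less thallium influx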
# hERG protect: hERG rescue from dofetilide block, primary screen, cell-based, CHO-hERG, FluxOR thallium flux, dofetilide IC70 | Voltage-gated inwardly rectifying potassium channel KCNH2 (Homo sapiens), Q12809 | dofetilide IC70 present | activation (rescue from dofetilide block), less the hit threshold, % at 10 µM | 310,000 compounds, 0.51% hits | AID 1511, 2009;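 active = activation above the mean of controls blocked by dofetilide plus 5 SD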;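 also: thallium influx through hERG after potassium depolarization seen as dye fluorescence rise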
# KCNK3 block: human KCNK3 channel inhibitors, primary screen, CHO cells, FluxOR thallium flux, B-score | Potassium channel subfamily K member 3 (Homo sapiens), O14649 | FluxOR fluorescence; stronger effect = lower value | 340,000 compounds, 0.84% hits | B-score at 10 µM;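 active = B-score under library mean minus 4 SD, starting fluorescence ratio at most library mean plus 5 SD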;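 also: more negative B-score means stronger inhibition of thallium flux through KCNK3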
# Target sequence (O14649 whole entry, looked up): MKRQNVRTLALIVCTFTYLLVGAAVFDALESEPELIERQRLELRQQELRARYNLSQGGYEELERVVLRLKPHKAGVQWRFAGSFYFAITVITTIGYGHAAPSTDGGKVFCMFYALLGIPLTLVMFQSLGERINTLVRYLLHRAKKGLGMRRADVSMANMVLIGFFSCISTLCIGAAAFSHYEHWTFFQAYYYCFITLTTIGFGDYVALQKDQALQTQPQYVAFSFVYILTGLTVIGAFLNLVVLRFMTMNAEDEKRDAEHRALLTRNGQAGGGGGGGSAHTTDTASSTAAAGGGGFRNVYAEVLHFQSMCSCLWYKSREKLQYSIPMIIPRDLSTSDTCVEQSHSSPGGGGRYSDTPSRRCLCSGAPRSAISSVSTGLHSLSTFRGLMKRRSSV
# KCNK9 block: KCNK9 potassium channel inhibitors, primary screen, HEK293 cells, thallium flux | B-score at 10 µM | Potassium channel subfamily K member 9 (Homo sapiens), Q9NPC2 | 310,000 compounds, 1.2% hits | FluxOR thallium flux fluorescence; stronger effect = lower value;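 active = ratio B-score over 3 SD below the library mean, with starting fluorescence within 5 SD of its mean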;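 also: negative B-score means less thallium flux so channel inhibition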
# KCNK9 block conf: KCNK9 potassium channel inhibitors, confirmation, HEK293 cells, thallium flux, duplicate. shares compounds with KCNK9 block. FluxOR thallium flux fluorescence. inhibition, % at 10 µM. 4,900 compounds, 43% hits. AID 492992, 2010;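 active = thallium signal inhibited by more than 5 SD of the compound-free buffer control wells, on both duplicate plates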
# Kir21 sel: mouse Kir2.1 channel inhibition, confirmation, selectivity assay for KCNK9 modulator project, cell-based, HEK293, thallium flux | Kir2.1 cells, FluxOR thallium flux fluorescence | 4,900 compounds, 4% hits | shares compounds with KCNK9 block | inhibition, % at 10 µM;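 active = thallium signal drop more than 5 SD beyond the mean of the no-compound control wells, seen in both duplicate plates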;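 also: signal is fluorescence rise after thallium addition divided by baseline fluorescence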
# KCNK9 uninduced: thallium flux in non-induced HEK293 cells, confirmation, counter-screen for KCNK9 inhibitor project, cell-based, second counter screen, non-induced KCNK9-HEK293; 4,900 compounds, 40% hits; shares compounds with KCNK9 block; FluxOR thallium flux; AID 492997, 2010; inhibition, % at 10 µM;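 active = thallium signal drop beyond 5 SD of the untreated control mean, on both duplicate plates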
# Hits are given with their value; - = inactive; . = no result given. An excerpt weighted towards active compounds, which were near 3.8% of everything screened.
SMILES,KCNQ1 block,KCNQ1 pot,Kir21 inh,hERG protect,KCNK3 block,KCNK9 block,KCNK9 block conf,Kir21 sel,KCNK9 uninduced
CC[n+]1c(C)sc2sc3ccccc3c21,-,-,-,-,.,-,.,.,.
COc1cc(-c2nc3cc(C)ccn3c2NC2CCCCC2)ccc1-c1ccc(C(C)=O)cc1,-,-,-,-,-,-9.27,48.5%,-,-
CC1CCN(C(=S)NC(=O)c2ccccc2)CC1,-,-,-,-,-,-,.,.,.
O=C(N/N=C/c1ccccn1)c1cccc(NC(=O)c2ccccc2Cl)c1,-,-,-,-,-,-,.,.,.
Cc1ccc(C)c(OCc2n[nH]c(=S)o2)c1,-,-,-,-,-,-,.,.,.
COc1ccccc1N1CCN(C2CCCN(S(=O)(=O)c3cccc(Cl)c3)C2)CC1 (stereo not given),-,-,-,-,-,-,-,-,-
O=S(=O)(c1ccc(Br)s1)N1CCN(Cc2ccc3c(c2)OCO3)CC1,-,-,-,-,-,-,-,-,-
Cc1ccc(C)c(S(=O)(=O)N2CCCOC2CNC(=O)C(=O)NCCCN2CCOCC2)c1 (stereo not given),-,-,-,-,-,-,.,.,.
Cc1ccc(C2(c3noc(CN4CCC(c5ccncc5)CC4)n3)CCCC2)cc1,-,-,-,-,-,-,-,-,-
OC1CCN(c2c3c(nc4cc(-c5ccc(Cl)cc5)nn24)CCC3)CC1,-,-,-,-,-,-,.,.,.
CCCCn1c(SCc2nc3ccccc3s2)nc2ccccc2c1=O,-,-,-,-,-,-12.2,68.5%,-,40.5%
COc1ccc(Cl)cc1NC(=O)Cn1nnc(C(=O)NCc2ccc3c(c2)OCO3)c1N,-,-,-,-,-,-,.,.,.
Cc1csc2nc(CSc3nc4ccccc4o3)c(Br)n12,-,-,-,-,-,-12.4,-,-,46.5%
CCOc1ccc(S(=O)(=O)N2CCN(Cc3ccc4c(c3)OCO4)CC2)cc1OCC,-,-,-,-,-,-,.,.,.
CC1CC(C)CN(C(=O)c2ccc(C(=O)c3ccccc3)cc2)C1 (stereo not given),-,-,-,-,-,-,-,-,-
C=CCOc1c(Br)cc(/C=N/NC(N)=O)cc1OC,-,-,-,-,-,-,.,.,.
CN(C)N=Nc1nc2c(c(=O)n(C)c(=O)n2C)n1C,-,-,-,-,-,-,.,.,.
COc1ccc(CN(CCC(c2ccccc2)c2ccco2)C(=O)c2ccco2)cc1 (stereo not given),-,-,-,-,-,-13,50%,-,29%
CC(/C=C1\SC(=S)N(NS(=O)(=O)c2ccccc2)C1=O)=C\c1ccccc1,-,14,-,10,-,-,-,-,-
CN(CC(=O)Nc1ccc(Cl)cc1)C1=NS(=O)(=O)c2ccccc21,.,.,.,.,-,.,.,.,.
Cc1ccc(-c2nc(N)sc2CC(=O)OCC(=O)N2C(C)CCCC2C)cc1 (stereo not given),-,-,-,-,-,-,-,-,-
CCN(C(=O)COC(=O)C1CCN(S(=O)(=O)c2cccs2)CC1)c1ccccc1,-,-,-,-,-,-,.,.,.
Cc1[nH]n(C(N)=S)c(=O)c1N=Nc1cccc([N+](=O)[O-])c1C,-,-,-,-,-,-,-,-,-
COc1ccc(CCc2nnc(NS(C)(=O)=O)s2)cc1,-,-,-,-,-,-,.,.,.
CC1C(=O)N2CCCc3cc(NS(=O)(=O)c4ccc([N+](=O)[O-])cc4)cc1c32 (stereo not given),-,-,-,-,-,-,.,.,.
SMILES,KCNQ1 block,KCNQ1 pot,Kir21 inh,hERG protect,KCNK3 block,KCNK9 block,KCNK9 block conf,Kir21 sel,KCNK9 uninduced
COC1CCCCC1Nc1cccc(SC)c1 (stereo not given),-,-,-,-,-,-,-,-,-
O=C(NC12CC3CC(CC(C3)C1)C2)c1cc(F)c(F)c(F)c1F,-,-,-,-,-,-,-,-,-
COc1ccc(S(=O)(=O)NCC2CCCN(Cc3ccccc3C)C2)cc1 (stereo not given),-,-,-,-,-,-,.,.,.
O=C1SCCC1NS(=O)(=O)c1ccc([N+](=O)[O-])cc1 (stereo not given),-,-,-,-,-,-,.,.,.
O=C(NCC1CCCN1S(=O)(=O)c1ccccc1)c1cccc(Cl)c1 (stereo not given),-,-,-,-,-,-,.,.,.
O=C(Nc1cccnc1)c1cc(-c2cccc(Cl)c2)on1,-,-,-,-,-,-,.,.,.
COc1ccc2oc(C(=O)N3CCN(C/C=C/c4ccccc4)CC3)c(C)c2c1,.,.,.,.,-,.,.,.,.
CN(Cc1ccccc1)C(=O)COC(=O)c1ccc(Br)o1,.,.,.,.,-,.,.,.,.
O=C(/C=C/c1ccccc1)NCCc1nc2ccccc2[nH]1,-,-,-,-,-,-,.,.,.
O=C(CCCSc1ccc(Cl)cc1)Nc1ccccc1O,9,-,-,-,-,-,-,-,-
COc1ccc(S[C@@H](CCN2CC[C@H](C)CCC2=O)c2ccccc2)cc1,.,.,.,.,-,.,.,.,.
COc1ccc(NC2CCCN(C(=O)CCc3ccccc3F)C2)cc1 (stereo not given),-,-,-,-,-,-,-,-,-
O=C(c1ccc(Cl)c(S(=O)(=O)N2CCCCCC2)c1)N1CCN(c2ccccn2)CC1,-,-,-,-,-,-,-,-,-
COc1cccc(N=C(N)N)c1,-,-,-,-,-,-,.,.,.
CN(CCCC(=O)NC1CC(C)(C)NC(C)(C)C1)S(=O)(=O)c1ccc([N+](=O)[O-])cc1,-,-,-,-,-,-,.,.,.
Cc1ccc(S(=O)(=O)N(C)C)cc1-n1c(SCC(=O)Nc2ccc(F)c(F)c2F)nc2ccccc2c1=O,-,-,-,-,-,-13.7,64.0%,-,40.0%
